ChEMBL document CHEMBL5046229 (Eur J Med Chem, 2022)
The source made the active and inactive calls. No cut-off for these calls is given here.

Key:
SET-2 = test: Antiproliferative activity against human SET-2 cells assessed as reduction in cell viability measured after 72 hrs by CellTiter-Fluor cell viability assay; type: functional, cell-based; conditions: SET-2, 72 h
Procedure, shortened: (§1)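 Cells grown in DMEM or RPMI 1640 with 10% FBS (20% for SET-2), 37 °C, 5% CO₂. About 500–1,000 cells/well seeded and incubated 24 h, then exposed to final concentrations of 0.1–20 μM for 72 h. Viability read by fluorescence (CellTiter-Fluor). IC₅₀ calculated from 3 independent experiments in duplicate wells, reported as mean ± SEM.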

[1] = Drug concentration in JAK2V6175 transgenic myelofibrosis C57BL/6 mouse spleen at 325 mg/kg, po measured after 4 hrs by LC-MS/MS analysis; type: ADME, organism-based; conditions: read-out: Ct
Procedure, shortened: (§2)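 Mice received a single oral dose of 325 mg/kg (n=4 per compound). Blood, spleen and bone marrow taken about 4 h later and homogenized. Extracts centrifuged at 10,000 × g and separated by reverse-phase C18 UPLC (0.1% formic acid water/acetonitrile gradient). Parent and metabolites quantified by MRM LC-MS/MS against internal-standard calibration (0.02–160 ng/mL, r² ≥ 0.99). Synthesized metabolite standards used for confirmation. Levels given as ng/g, mean ± SEM.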

[2] = molecular target: Phosphatidylinositol 4,5-bisphosphate 3-kinase catalytic subunit gamma isoform (Homo sapiens, UniProt P48736); test: Inhibition of human PI3Kgamma by TR-FRET based Adapta assay
[3] = Drug concentration in JAK2V6175 transgenic myelofibrosis C57BL/6 mouse blood at 325 mg/kg, po measured after 4 hrs by LC-MS/MS analysis; type: ADME, organism-based; conditions: whole blood, read-out: Ct; procedure, shortened: as §2
D54 cell line [4] = test: Antiproliferative activity against human D54 cells assessed as reduction in cell viability measured after 72 hrs by CellTiter-Fluor cell viability assay; type: functional, cell-based; conditions: D54, 72 h; procedure, shortened: as §1
D54 cell line [5] = test: Inhibition of ERK phosphorylation in human D-54 cells assessed as change in phosphorylated ERK level at 10 uM for 30 minutes in presence of PDGF by western blot analysis relative to control; type: cell-based; set-up: scale not given: the % may be the effect or the level left
Procedure, shortened: (§3)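 A375 and D54 cells grown in DMEM with 10% FBS; SET-2 in RPMI with 20% FBS. Cells treated 30 min at 10 μM; A375 and D54 also received PDGF 50 ng/ml, which was omitted for SET-2. Cells lysed in RIPA with protease and phosphatase inhibitors, then SDS-PAGE/western blot for pAKT S473, pERK1/2 T202/Y204, total AKT and total ERK. Densitometry of phospho signal normalized to total protein, expressed as % of control. 3 independent experiments, mean ± SEM.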

Spleen [6] = test: Effect of MAPK signalling pathway in JAK2V6175F transgenic myelofibrosis C57BL/6 mouse spleen assessed as reduction in ERK1/2 phosphorylation at 325 mg/kg, po daily for 5 days by flow cytometry analysis; type: functional, organism-based; conditions: time 5.0 day
Procedure, shortened: (§4)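 JAK2V617F bone-marrow-transplant MF mice were dosed 325 mg/kg orally daily for 5 days, then sacrificed. Isolated cells stained intracellularly with APC-conjugated anti-pAKT (S473) or anti-pERK1/2 (T202/Y204). Mean fluorescence intensity measured by flow cytometry. Vehicle n=6, treated n=4; mean ± s.e.m., Welch's t-test.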

[7] = molecular target: T1, Phosphatidylinositol 4,5-bisphosphate 3-kinase catalytic subunit delta isoform (Homo sapiens, UniProt O00329); test: Inhibition of human PI3Kdelta by TR-FRET based Adapta assay
T1 sequence (O00329 whole entry): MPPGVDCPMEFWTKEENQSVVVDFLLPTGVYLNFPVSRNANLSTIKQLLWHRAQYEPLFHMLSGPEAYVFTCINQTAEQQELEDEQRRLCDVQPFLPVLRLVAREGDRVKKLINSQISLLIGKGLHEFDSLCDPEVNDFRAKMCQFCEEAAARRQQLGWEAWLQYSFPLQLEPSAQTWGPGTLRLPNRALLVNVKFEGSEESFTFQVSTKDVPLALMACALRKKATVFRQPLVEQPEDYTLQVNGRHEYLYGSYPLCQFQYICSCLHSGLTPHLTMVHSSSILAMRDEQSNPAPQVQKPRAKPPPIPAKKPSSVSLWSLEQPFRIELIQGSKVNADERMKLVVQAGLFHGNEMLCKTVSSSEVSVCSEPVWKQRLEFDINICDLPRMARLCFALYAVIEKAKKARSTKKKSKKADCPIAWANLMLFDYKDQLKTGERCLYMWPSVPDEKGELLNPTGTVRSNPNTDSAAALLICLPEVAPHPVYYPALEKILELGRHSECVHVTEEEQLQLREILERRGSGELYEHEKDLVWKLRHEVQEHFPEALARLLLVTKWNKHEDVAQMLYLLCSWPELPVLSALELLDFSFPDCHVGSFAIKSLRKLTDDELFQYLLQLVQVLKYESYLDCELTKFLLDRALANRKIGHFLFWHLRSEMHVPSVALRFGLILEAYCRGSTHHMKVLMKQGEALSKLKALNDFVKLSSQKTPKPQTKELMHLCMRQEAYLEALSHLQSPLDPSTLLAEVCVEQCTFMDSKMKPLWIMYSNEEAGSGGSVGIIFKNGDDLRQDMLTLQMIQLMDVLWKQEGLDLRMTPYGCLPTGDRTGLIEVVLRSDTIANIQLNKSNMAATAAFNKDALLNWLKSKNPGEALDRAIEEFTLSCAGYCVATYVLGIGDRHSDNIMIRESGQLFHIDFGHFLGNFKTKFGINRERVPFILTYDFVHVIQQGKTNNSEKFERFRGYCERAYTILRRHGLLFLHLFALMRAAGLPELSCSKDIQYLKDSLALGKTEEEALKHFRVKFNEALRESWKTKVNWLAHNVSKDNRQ

SET2 [8] = test: Inhibition of ERK phosphorylation in human SET2 cells assessed as change in phosphorylated ERK level at 10 uM for 30 minutes in absence of PDGF by western blot analysis relative to control; set-up: scale not given: the % may be the effect or the level left
Spleen [9] = test: Effect of MAPK signalling pathway in JAK2V6175 transgenic myelofibrosis C57BL/6 mouse spleen assessed as reduction in […] phosphorylation at 325 mg/kg, po administered daily for 5 days by flow cytometry analysis; type: functional, organism-based; conditions: time 5.0 day; procedure, shortened: as §4
[10] = Drug metabolism in JAK2V6175 transgenic myelofibrosis C57BL/6 mouse spleen at 325 mg/kg, po assessed as metabolite formation measured after 4 hrs by LC-MS/MS analysis; type: ADME, organism-based; conditions: in vivo; procedure, shortened: as §2
[11] = molecular target: Phosphatidylinositol 4,5-bisphosphate 3-kinase catalytic subunit alpha isoform (Homo sapiens, UniProt P42336); test: Inhibition of human PI3Kalpha by TR-FRET based Adapta assay
Mus musculus [12] = test: Antitumor activity against JAK2V6175 transgenic myelofibrosis C57BL/6 mouse cancer model assessed as reduction in spleen weight at 325 mg/kg, po administered daily for 5 days; set-up: scale not given: the % may be the effect or the level left; conditions: time 5 day
[13] = molecular target: Dual specificity mitogen-activated protein kinase kinase 1 (Homo sapiens, UniProt Q02750); test: Inhibition of human MEK-1 by Lanthascreen TR-FRET assay
A-375 [14] = test: Antiproliferative activity against human A-375 cells assessed as reduction in cell viability measured after 72 hrs by CellTiter-Fluor cell viability assay; type: functional, cell-based; conditions: A-375, 72 h; procedure, shortened: as §1
Spleen [15] = test: Effect of PI3K signalling pathway in JAK2V6175 transgenic myelofibrosis C57BL/6 mouse spleen assessed as reduction in AKT phosphorylation at 325 mg/kg, po administered daily for 5 days by flow cytometry analysis; type: functional, organism-based; conditions: time 5.0 day; procedure, shortened: as §4
[16] = molecular target: Phosphatidylinositol 4,5-bisphosphate 3-kinase catalytic subunit beta isoform (Homo sapiens, UniProt P42338); test: Inhibition of human PI3Kbeta by TR-FRET based Adapta assay
Spleen [17] = test: Effect in JAK2V6175 transgenic myelofibrosis C57BL/6 mouse spleen assessed as reduction in ERK1/2 phosphorylation at 325 mg/kg, po administered daily for 5 days by flow cytometry analysis; conditions: time 5.0 day
D54 cell line [18] = test: Inhibition of AKT phosphorylation in human D-54 cells assessed as change in phosphorylated Akt level at 10 uM for 30 minutes in presence of PDGF by western blot analysis relative to control; type: cell-based; set-up: scale not given: the % may be the effect or the level left; procedure, shortened: as §3
[19] = Drug metabolism in JAK2V6175 transgenic myelofibrosis C57BL/6 mouse blood at 325 mg/kg, po assessed as metabolite formation measured after 4 hrs by LC-MS/MS analysis; type: ADME, organism-based; conditions: in vivo; procedure, shortened: as §2
[20] = Drug concentration in JAK2V6175 transgenic myelofibrosis C57BL/6 mouse bone marrow at 325 mg/kg, po measured after 4 hrs by LC-MS/MS analysis; type: ADME, organism-based; conditions: read-out: Ct; procedure, shortened: as §2
A-375 [21] = test: Inhibition of AKT phosphorylation in human A-375 cells assessed as change in phosphorylated Akt level at 10 uM for 30 minutes in presence of PDGF by western blot analysis relative to control; type: cell-based; set-up: scale not given: the % may be the effect or the level left; procedure, shortened: as §3
[22] = Drug metabolism in JAK2V6175 transgenic myelofibrosis C57BL/6 mouse bone marrow at 325 mg/kg, po assessed as metabolite formation measured after 4 hrs by LC-MS/MS analysis; type: ADME, organism-based; conditions: in vivo; procedure, shortened: as §2
A-375 [23] = test: Inhibition of ERK phosphorylation in human A-375 cells assessed as change in phosphorylated ERK level at 10 uM for 30 minutes in presence of PDGF by western blot analysis relative to control; type: cell-based; set-up: scale not given: the % may be the effect or the level left; procedure, shortened: as §3
Mus musculus [24] = test: Antitumor activity against JAK2V6175 transgenic myelofibrosis C57BL/6 mouse cancer model assessed as reduction in spleen volume at 325 mg/kg, po administered daily for 4 days by magnetic resonance imaging analysis; type: functional, organism-based; conditions: time 4.0 day
Procedure, shortened: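 Lethally irradiated C57BL/6 female recipients received 5 million mixed bone marrow cells (Mx1-Cre; JAK2V617F donor with WT, 1:9) and polyI:C twice 2 weeks after transplant. 325 mg/kg by oral gavage daily. Spleen volume by anatomic MRI at 7T after 4 days. Vehicle n=5, treated n=4; mean ± s.d., Welch's t-test.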

SET2 [25] = test: Inhibition of AKT phosphorylation in human SET2 cells assessed as change in phosphorylated Akt level at 10 uM for 30 minutes in absence of PDGF by western blot analysis relative to control; set-up: scale not given: the % may be the effect or the level left

Chain of Phosphatidylinositol 4,5-bisphosphate 3-kinase catalytic subunit alpha isoform (P42336 whole entry, canonical isoform): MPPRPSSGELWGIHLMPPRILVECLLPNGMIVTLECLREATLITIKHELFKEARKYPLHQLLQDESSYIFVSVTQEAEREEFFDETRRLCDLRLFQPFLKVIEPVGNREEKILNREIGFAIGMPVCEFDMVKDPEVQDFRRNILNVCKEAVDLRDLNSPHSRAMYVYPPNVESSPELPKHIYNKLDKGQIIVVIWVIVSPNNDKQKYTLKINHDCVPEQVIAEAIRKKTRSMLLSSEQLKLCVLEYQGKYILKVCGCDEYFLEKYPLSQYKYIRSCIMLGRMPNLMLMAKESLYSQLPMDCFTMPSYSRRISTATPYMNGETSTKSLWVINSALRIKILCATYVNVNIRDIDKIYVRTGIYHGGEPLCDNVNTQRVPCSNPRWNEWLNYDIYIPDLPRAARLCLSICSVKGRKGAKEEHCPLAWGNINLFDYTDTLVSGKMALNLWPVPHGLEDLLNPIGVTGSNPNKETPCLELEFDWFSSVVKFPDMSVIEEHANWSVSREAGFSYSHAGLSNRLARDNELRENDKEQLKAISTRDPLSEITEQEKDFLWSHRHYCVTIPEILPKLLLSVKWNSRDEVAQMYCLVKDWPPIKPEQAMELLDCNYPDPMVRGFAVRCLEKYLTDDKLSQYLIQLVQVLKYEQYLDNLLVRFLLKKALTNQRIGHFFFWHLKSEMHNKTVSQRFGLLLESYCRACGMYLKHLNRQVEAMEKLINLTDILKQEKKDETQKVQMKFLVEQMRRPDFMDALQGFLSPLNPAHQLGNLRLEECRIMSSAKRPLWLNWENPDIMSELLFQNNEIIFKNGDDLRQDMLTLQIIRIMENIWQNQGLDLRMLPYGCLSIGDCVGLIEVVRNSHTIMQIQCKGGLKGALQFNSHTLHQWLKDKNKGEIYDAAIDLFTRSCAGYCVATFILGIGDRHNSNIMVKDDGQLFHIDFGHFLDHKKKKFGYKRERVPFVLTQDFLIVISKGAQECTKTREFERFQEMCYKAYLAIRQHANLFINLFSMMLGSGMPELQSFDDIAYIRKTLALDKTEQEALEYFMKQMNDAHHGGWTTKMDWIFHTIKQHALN
Chain of Phosphatidylinositol 4,5-bisphosphate 3-kinase catalytic subunit beta isoform (P42338 whole entry, canonical isoform): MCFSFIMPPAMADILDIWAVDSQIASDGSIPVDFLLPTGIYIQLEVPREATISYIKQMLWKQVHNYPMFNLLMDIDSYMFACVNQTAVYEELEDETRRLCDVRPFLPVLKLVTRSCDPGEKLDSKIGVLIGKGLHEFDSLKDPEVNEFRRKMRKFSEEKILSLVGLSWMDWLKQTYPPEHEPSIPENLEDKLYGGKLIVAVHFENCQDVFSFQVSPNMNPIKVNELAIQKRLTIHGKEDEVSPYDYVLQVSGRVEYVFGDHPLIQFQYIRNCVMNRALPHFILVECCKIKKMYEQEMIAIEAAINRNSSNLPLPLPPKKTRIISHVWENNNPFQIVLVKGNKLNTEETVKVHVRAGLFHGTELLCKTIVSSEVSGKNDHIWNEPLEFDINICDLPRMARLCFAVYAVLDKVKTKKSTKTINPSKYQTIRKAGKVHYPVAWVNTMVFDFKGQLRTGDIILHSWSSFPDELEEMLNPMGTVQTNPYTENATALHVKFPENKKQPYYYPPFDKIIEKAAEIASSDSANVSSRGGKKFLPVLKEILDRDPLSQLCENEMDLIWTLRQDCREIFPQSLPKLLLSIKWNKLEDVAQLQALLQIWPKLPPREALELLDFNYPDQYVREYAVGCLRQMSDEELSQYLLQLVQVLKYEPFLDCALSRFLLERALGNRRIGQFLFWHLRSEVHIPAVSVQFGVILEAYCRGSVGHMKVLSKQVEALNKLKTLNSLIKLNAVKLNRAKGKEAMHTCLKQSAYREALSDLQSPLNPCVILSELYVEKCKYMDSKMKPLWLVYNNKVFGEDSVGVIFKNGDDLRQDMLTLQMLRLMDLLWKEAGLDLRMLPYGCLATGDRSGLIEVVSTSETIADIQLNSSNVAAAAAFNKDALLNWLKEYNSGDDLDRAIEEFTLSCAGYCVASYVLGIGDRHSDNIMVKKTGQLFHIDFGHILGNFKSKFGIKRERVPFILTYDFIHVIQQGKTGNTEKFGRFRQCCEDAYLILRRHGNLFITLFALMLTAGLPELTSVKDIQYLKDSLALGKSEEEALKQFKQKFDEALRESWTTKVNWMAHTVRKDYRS
Chain of Dual specificity mitogen-activated protein kinase kinase 1 (Q02750 whole entry): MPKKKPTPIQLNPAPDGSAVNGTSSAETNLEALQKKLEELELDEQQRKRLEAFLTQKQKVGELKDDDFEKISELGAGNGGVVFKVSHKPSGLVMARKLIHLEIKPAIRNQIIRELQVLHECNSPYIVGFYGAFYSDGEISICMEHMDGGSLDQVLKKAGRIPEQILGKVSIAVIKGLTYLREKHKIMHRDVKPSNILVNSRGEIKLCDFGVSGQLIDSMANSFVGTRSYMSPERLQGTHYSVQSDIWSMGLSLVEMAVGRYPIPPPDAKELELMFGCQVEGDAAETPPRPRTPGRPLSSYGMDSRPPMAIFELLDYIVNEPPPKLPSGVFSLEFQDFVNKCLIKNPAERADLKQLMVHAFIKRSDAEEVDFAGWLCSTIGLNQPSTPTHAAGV
Chain of Phosphatidylinositol 4,5-bisphosphate 3-kinase catalytic subunit gamma isoform (P48736 whole entry, canonical isoform): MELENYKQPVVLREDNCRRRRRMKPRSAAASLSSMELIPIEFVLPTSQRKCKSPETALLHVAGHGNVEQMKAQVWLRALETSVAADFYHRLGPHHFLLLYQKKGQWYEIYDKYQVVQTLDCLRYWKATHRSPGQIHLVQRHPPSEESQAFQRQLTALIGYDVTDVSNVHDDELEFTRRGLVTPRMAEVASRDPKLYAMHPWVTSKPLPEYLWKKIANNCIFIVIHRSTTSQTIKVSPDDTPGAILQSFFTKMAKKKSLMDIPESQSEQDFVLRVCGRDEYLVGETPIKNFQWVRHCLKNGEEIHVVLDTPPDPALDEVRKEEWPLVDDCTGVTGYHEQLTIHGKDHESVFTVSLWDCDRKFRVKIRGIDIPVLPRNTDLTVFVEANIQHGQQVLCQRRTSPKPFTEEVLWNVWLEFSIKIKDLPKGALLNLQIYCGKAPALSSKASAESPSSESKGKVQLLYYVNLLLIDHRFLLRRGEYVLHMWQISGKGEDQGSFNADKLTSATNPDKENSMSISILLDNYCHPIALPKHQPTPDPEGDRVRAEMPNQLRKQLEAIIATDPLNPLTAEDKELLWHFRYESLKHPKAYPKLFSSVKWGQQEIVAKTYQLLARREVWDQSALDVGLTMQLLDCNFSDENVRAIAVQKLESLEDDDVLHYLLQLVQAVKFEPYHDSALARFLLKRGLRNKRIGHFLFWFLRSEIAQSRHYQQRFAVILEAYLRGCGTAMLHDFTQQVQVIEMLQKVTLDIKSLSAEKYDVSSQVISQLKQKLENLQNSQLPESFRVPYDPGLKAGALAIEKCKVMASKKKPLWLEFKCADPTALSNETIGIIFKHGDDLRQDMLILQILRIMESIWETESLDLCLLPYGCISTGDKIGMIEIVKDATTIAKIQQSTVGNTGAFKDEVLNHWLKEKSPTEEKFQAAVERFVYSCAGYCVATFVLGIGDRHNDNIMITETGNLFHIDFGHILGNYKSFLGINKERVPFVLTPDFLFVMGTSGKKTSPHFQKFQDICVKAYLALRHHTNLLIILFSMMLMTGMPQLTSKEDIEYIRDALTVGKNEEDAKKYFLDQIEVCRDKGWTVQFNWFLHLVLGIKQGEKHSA

O=C(NOCCOCCOCCOCCNc1nc(N2CCOCC2)nc(-n2c(C(F)F)nc3ccccc32)n1)c1ccc(F)c(F)c1Nc1ccc(I)cc1F
IC50 (SET-2): 10.7 µM | concentration at 4 h [1]: 2000 ng/g | IC50 [2]: 2.74 µM | concentration at 4 h [3]: 2000 ng/g | IC50 (D54 cell line [4]): 17.3 µM | Activity (D54 cell line [5]): 66.4% | inhibition (Spleen [6]): Active | IC50 [7]: 0.236 µM | Activity (SET2 [8]): 76.8% | inhibition (Spleen [9]): Active | Drug metabolism [10]: Metabolite_Detected | IC50 [11]: 0.13 µM | Activity (Mus musculus [12]): 35% | IC50 [13]: 0.124 µM | IC50 (A-375 [14]): 10.7 µM | inhibition (Spleen [15]): Active | IC50 [16]: 1.54 µM | inhibition (Spleen [17]): Active | Activity (D54 cell line [18]): 22.5% | Drug metabolism [19]: Metabolite_Detected | concentration at 4 h [20]: 2000 ng/g | Activity (A-375 [21]): 23.7% | Drug metabolism [22]: Metabolite_Detected | Activity (A-375 [23]): 85.5% | Activity (Mus musculus [24]): Active | Activity (SET2 [25]): 28.9%

O=C(NOCCOCCOCCOCCN(CCO)c1nc(N2CCOCC2)nc(-n2c(C(F)F)nc3ccccc32)n1)c1ccc(F)c(F)c1Nc1ccc(I)cc1F
IC50 (SET-2): 7 µM | concentration at 4 h [1]: 2000 ng/g | concentration at 4 h [3]: 2000 ng/g | IC50 (D54 cell line [4]): 9.9 µM | Activity (D54 cell line [5]): 87.3% | inhibition (Spleen [6]): Active | Activity (SET2 [8]): 90% | inhibition (Spleen [9]): Active | Drug metabolism [10]: Metabolite_Detected | Activity (Mus musculus [12]): 53% | IC50 (A-375 [14]): 8.5 µM | inhibition (Spleen [15]): Active | inhibition (Spleen [17]): Active | Activity (D54 cell line [18]): 65.3% | Drug metabolism [19]: Metabolite_Detected | concentration at 4 h [20]: 2000 ng/g | Activity (A-375 [21]): 70.8% | Drug metabolism [22]: Metabolite_Detected | Activity (A-375 [23]): 96% | Activity (Mus musculus [24]): Active | Activity (SET2 [25]): 54.8%
